The values below come from ChEMBL document CHEMBL1156929, “Synthesis, biological evaluation, and molecular modeling of 1-benzyl-1H-imidazoles as selective inhibitors of aldosterone synthase (CYP11B2)” (J Med Chem, 2010).

Structures are written as SMILES.

Test [1] deals with T1, Cytochrome P450 11B1, mitochondrial (Homo sapiens, UniProt P15538).
T1 sequence (P15538 whole entry): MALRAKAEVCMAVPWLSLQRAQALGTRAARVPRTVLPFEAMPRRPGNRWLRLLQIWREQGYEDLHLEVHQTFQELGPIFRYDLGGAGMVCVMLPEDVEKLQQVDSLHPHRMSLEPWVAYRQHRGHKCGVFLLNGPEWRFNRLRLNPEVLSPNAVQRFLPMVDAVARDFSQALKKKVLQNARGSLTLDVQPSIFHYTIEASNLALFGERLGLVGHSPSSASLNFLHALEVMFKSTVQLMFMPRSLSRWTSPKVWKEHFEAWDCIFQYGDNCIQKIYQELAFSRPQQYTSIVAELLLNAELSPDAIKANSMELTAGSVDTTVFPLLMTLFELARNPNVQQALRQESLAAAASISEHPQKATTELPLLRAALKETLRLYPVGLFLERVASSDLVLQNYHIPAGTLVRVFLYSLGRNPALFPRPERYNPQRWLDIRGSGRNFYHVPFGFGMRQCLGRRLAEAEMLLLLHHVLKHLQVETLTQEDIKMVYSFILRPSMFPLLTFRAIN
Kind of test: Inhibition of human CYP11B1 expressed in chinese hamster V79 cells. Type of test: cell-based.

Test [2] concerns the target T2, Cytochrome P450 11B2, mitochondrial (Homo sapiens, UniProt P19099).
T2 sequence (P19099 whole entry): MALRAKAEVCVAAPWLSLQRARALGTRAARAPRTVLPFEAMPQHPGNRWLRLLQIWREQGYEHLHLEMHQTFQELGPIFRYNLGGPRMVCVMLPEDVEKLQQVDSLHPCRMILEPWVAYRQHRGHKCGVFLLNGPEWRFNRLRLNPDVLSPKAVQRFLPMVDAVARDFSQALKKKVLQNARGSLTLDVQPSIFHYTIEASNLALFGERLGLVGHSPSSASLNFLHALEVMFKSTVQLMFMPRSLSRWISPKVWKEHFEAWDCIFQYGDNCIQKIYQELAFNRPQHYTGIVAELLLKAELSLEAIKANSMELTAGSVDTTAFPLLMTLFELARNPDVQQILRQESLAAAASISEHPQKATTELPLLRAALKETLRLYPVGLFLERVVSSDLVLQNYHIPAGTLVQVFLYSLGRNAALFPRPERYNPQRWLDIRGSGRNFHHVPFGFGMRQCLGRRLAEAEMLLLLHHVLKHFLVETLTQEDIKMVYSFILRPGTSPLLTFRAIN
Kind of test: Inhibition of human CYP11B2 expressed in chinese hamster V79 cells. The format is cell-based. Put shortly:
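Confluent V79 cells stably overexpressing human CYP11B2, 37 °C, 5% CO2. […] Steroids were extracted from medium with diethylether at pH 10.5 and quantified by HPLC (UV 243 nm) using peak-area ratios to methylprednisolone internal standard. IC50 from at least five concentrations, fitted to vi = v0/(1+I/IC50).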

As to `Cc1ccccc1-c1cncn1Cc1ccc(C#N)cc1`, the IC50 was determined as 5.7 nM in test [1] (read-out: IC50) and 3.7 nM in test [2] (read-out: IC50).
As to `Brc1cccc(Cn2ccnc2)c1`, the results for the IC50 in test [1] (read-out: IC50) and in test [2] (read-out: IC50) were 143 nM and 365 nM, respectively.
`Fc1cccc(Cn2ccnc2)c1`: the IC50 in test [1] (read-out: IC50) came to 206 nM; in test [2] (read-out: IC50), 815 nM.
Taken in the same sequence, the figures for `OCc1cccc(Cn2ccnc2)c1` were 206 nM and 1170 nM.
With `Clc1cccc(Cn2ccnc2)c1`, the IC50 in test [1] (read-out: IC50) was 151 nM; in test [2] (read-out: IC50), 457 nM.
As to `CCOC(=O)c1cncn1[C@H](C)c1ccccc1` [ETOMIDATE], in test [2] (read-out: IC50), the IC50 is 1.7 nM.
Consider `Nc1ccc(Cn2ccnc2)cc1`, for which the results for the IC50 in test [1] (read-out: IC50), in test [2] and in test [2] (read-out: IC50) were 236 nM, more than 1000 nM and more than 1000 nM, respectively.
Consider `OCCCc1cncn1Cc1ccc(Br)cc1`, for which the IC50 turned out to be 18 nM in test [1] (read-out: IC50) and 6.2 nM in test [2] (read-out: IC50).
Taken in the same sequence, the figures for `N#Cc1ccc(Cn2cncc2-c2ccccc2F)cc1` were 20 nM and 2.3 nM.
Regarding `N#Cc1ccc(Cn2cncc2-c2ccccc2)cc1`, the IC50 in test [1] (read-out: IC50) was 28 nM.
Consider `c1ccc(Cn2ccnc2)cc1` [BENZYLIMIDAZOLE], for which the IC50 is 709 nM in test [1] (read-out: IC50) and 1800 nM in test [2] (read-out: IC50).
Regarding `OCCCc1cncn1Cc1ccc(Cl)cc1`, the IC50 in test [1] (read-out: IC50) was determined as 44 nM; in test [2] (read-out: IC50), 55 nM.
In the same order, the values of `OCCCc1cncn1Cc1ccccc1` are 181 nM and 286 nM.
Taken in the same sequence, the figures for `Fc1ccc(Cn2ccnc2)cc1` were 494 nM and 330 nM.
`N#Cc1ccc(Cn2cncc2CO)cc1`: the IC50 was 282 nM in test [1] (read-out: pIC50 (converted)) and 29 nM in test [2] (read-out: IC50).
For the compound `Cc1ccc(-c2cncn2Cc2ccc(C#N)cc2)cc1`, the IC50 in test [1] (read-out: IC50) was 130 nM; in test [2] (read-out: IC50), 117 nM.
Taken in the same sequence, the figures for `Fc1ccc(Cn2cncc2-c2ccccc2)cc1` were 16 nM and 11 nM.
As to `OCc1ccc(Cn2ccnc2)cc1`, the figures for the IC50 in test [1] (read-out: IC50), in test [2] and in test [2] (read-out: IC50) were 695 nM, more than 1000 nM and more than 1000 nM, respectively.
`COC(=O)CCc1cncn1Cc1ccccc1`: the IC50 in test [1] (read-out: IC50) was found to be 326 nM; in test [2] (read-out: IC50), 193 nM.
For `Cc1cccc(-c2cncn2Cc2ccc(C#N)cc2)c1`, the IC50 in test [1] (read-out: IC50) came to 6.2 nM; in test [2] (read-out: IC50), 5.2 nM.
As for `COC(=O)CCc1cncn1Cc1ccc(F)cc1`, the IC50 was 104 nM in test [1] (read-out: IC50) and 50 nM in test [2] (read-out: IC50).
Take `COC(=O)c1cncn1Cc1ccc(C#N)cc1`: the IC50 in test [2] (read-out: IC50) came out at 7 nM.
Take `N#Cc1ccc(Cn2cncc2-c2ccc(F)cc2)cc1`: the figures for the IC50 in test [1] (read-out: IC50) and in test [2] (read-out: IC50) were 27 nM and 25 nM, respectively.
For the compound `Clc1ccc(Cn2ccnc2)cc1`, the IC50 in test [1] (read-out: IC50), in test [2] and in test [2] (read-out: IC50) was more than 1000 nM in each case.
In the case of `Cc1cncn1Cc1ccc(C#N)cc1`, the IC50 in test [2] (read-out: IC50) was found to be 12 nM.
As for `COc1ccc(Cn2cncc2-c2ccccc2)cc1`, the IC50 in test [1] (read-out: IC50) was 11 nM; in test [2] (read-out: IC50), 14 nM.
Consider `N#Cc1ccc(Cn2cncc2CCCO)cc1`, for which the IC50 in test [1] (read-out: IC50) came out at 48 nM; in test [2] (read-out: IC50) it was 13 nM.
Take `N#Cc1ccc(Cn2cncc2-c2cccc(F)c2)cc1`: the IC50 in test [1] (read-out: pIC50 (converted)) is 32.4 nM.
Take `COC(=O)CCc1cncn1Cc1ccc(OC)cc1`: the IC50 amounted to 111 nM in test [1] (read-out: IC50) and 121 nM in test [2] (read-out: IC50).
For the compound `COc1ccc(Cn2cncc2CCCO)cc1`, the IC50 in test [2] (read-out: IC50) is 59 nM.
Turning to `Clc1ccc(Cn2cncc2-c2ccccc2)cc1`, the IC50 in test [1] (read-out: IC50) came to 25 nM; in test [2] (read-out: IC50), 5.8 nM.
As to `N#Cc1ccc(Cn2ccnc2)cc1`, the IC50 in test [1] (read-out: IC50) came out at 368 nM; in test [2] (read-out: IC50), 372 nM.
`Brc1ccc(Cn2ccnc2)cc1`: the IC50 in test [1] (read-out: IC50) stood at 211 nM; in test [2] (read-out: IC50), 479 nM.
Taken in the same sequence, the figures for `N#Cc1ccc(Cn2cncc2Br)cc1` were 73 nM and 23 nM.
For `N#Cc1ccc(Cn2cncc2-c2ccncc2)cc1`, the IC50 came to 307 nM in test [1] (read-out: IC50) and 407 nM in test [2] (read-out: IC50).
In the same order, the values of `Brc1ccc(Cn2cncc2-c2ccccc2)cc1` are 7 nM and 5.1 nM.
`c1ccc(Cn2cncc2-c2ccccc2)cc1`: the IC50 was determined as 4.8 nM in test [1] (read-out: IC50) and 11 nM in test [2] (read-out: IC50).
On to `OCCCc1cncn1Cc1ccc(F)cc1`, for which the IC50 in test [2] (read-out: IC50) is 16 nM.
For the compound `Nc1cccc(Cn2ccnc2)c1`, the IC50 in test [1] (read-out: IC50) was 390 nM; in test [2] (read-out: IC50), 600 nM.
`N#Cc1cccc(Cn2ccnc2)c1`: the IC50 in test [1] (read-out: IC50), in test [2] and in test [2] (read-out: IC50) was more than 1000 nM throughout.
Regarding `COC(=O)CCc1cncn1Cc1ccc(Cl)cc1`, the IC50 in test [1] (read-out: IC50) came to 123 nM; in test [2] (read-out: IC50), 177 nM.
